# sEH act: increases human soluble epoxide hydrolase activity | 91,000 tested, 0.04% active | AID 717 | P34913 | activation, % at 2 µM | purified human sEH enzymatic activity, activator screen; in the data active = activation above about 37%
# Target sequence (P34913 whole entry, looked up): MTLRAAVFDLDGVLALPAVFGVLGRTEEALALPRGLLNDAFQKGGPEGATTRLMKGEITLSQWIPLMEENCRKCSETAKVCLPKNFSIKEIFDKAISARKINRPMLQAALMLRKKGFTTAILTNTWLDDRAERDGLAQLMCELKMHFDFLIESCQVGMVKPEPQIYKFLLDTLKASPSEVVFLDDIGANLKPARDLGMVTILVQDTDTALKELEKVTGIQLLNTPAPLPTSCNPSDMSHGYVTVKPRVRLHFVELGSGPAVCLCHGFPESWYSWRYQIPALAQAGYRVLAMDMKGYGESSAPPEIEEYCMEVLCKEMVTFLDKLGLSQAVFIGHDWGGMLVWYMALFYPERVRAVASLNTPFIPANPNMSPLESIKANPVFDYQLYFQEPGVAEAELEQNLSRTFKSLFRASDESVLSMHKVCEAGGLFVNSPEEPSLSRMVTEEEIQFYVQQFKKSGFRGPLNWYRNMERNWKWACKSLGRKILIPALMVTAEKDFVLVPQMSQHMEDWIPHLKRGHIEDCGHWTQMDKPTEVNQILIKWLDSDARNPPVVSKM
# Yeast life ext: extends the lifespan of yeast; S. cerevisiae growth with nicotinamide, OD615; deaD strain in restrictive glucose medium; inhibition of the nicotinamide effect, % at 10 µM; 130,000 tested, 0.68% active; AID 775;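 active = inhibition above a set limit, placed 3 SD over the median of all compounds, cut at about 26% in these data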
#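 Assay system: engineered S. cerevisiae DeaD replicative-lifespan strain, galactose-grown log-phase cells; Buffer or medium: CSMM-D glucose medium, restrictive; Probe or stimulus: nicotinamide 1.5 mM; Compound: single dose 10 µM compound, 0.25% DMSO; Schedule: 4 h preincubation then 48 h treatment at 30 °C; Technique: OD615 measurement.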
# sdo1 growth: restores growth of sdo1-depleted yeast; S. cerevisiae sdo1-depleted JHY4D growth rescue, OD600 30 h; active compounds read high; pdr5 snq2 efflux-pump mutant strain; z-score at 10 µM; 140,000 tested, 0.21% active; AID 817;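 active = z-score above 3 at both the 24 hr and the 30 hr optical density reads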
# sEH inh: inhibitors of human soluble epoxide hydrolase. recombinant human sEH enzymatic activity assay. inhibition, % at 2 µM. 91,000 tested, 0.34% active; in the data active = inhibition above about 80%
# Measles CPE: protection of cells from measles virus; 140,000 tested, 1.5% active; protection (pct of control), % at 4 µM; Measles virus-infected cells, CPE protection, absorbance; in the data active = protection mostly above about 24%, no sharp cut-off; inactive = mostly below about 26%
# Yeast growth inh: yeast BB579 growth reduction in restrictive medium | inhibition, % at 10 µM | 140,000 tested, 0.51% active | S. cerevisiae BB579 growth, OD615, 48 h;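 active = inhibition above a set limit, 3 SD over the mean compound inhibition, cut at about 44% in these data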
#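 test system = yeast BB579 (DeaD) | buffer or medium = restrictive CSMM-D medium | doses = single compound dose of 10 µM, 0.25% DMSO final | times = 4 h preincubation and 48 h exposure at 30 °C | technique = culture absorbance at 615 nm | benchmarks = amphotericin B 10 µg/mL, positive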
# A number is an active result; 0 = inactive; - = not tested or not shown. A selection: hits, their analogues and other compounds. The true share with any hit is near 3%.
SMILES,sEH act,Yeast life ext,sdo1 growth,sEH inh,Measles CPE,Yeast growth inh
CCC(=O)NC(c1cccs1)c1cc([N+](=O)[O-])c2cccnc2c1O (stereo not drawn),-,0,0,-,0,0
O=S(=O)(NCc1ccccc1)c1cccc2cccnc12,0,0,0,0,43,0
CN(C)CCCOC(=O)COc1ccc(C(C)(C)C)cc1,-,0,0,-,25,0
COc1cccc(-c2nc(CS(=O)CC(=O)NCCCOC(C)C)c(C)o2)c1 (stereo not drawn),0,0,0,0,0,0
O=C(CSc1n[nH]c(-c2cccs2)n1)NCc1ccc2c(c1)OCO2,0,0,0,0,12,0
O=C(c1ccccc1)N1CCCC(C(=O)N2CCCCCC2)C1 (stereo not drawn),0,0,0,0,0,0
CCOc1ccc2c(c1)-c1c(ssc1=S)C(C)(C)N2C(=O)c1ccco1,-,0,0,-,0,0
Cc1ccc(NC(=S)N/N=C/c2ccc([N+](=O)[O-])s2)cc1,-,0,0,-,0,0
CCc1nnc(NC(=O)CSc2nnc(COc3cccc(C)c3)o2)s1,0,27,0,0,0,0
COC(=O)C1=C(NC(=O)CCCCl)CCS1,-,0,0,-,50,0
CCCCCc1c(C)nc(NCc2ccccc2)[nH]c1=O,-,0,0,-,37,0
O=[N+]([O-])c1ccc(O)c(/C=N/n2cnnc2)c1,-,0,0,-,0,0
Cc1ccc(NC(=O)Cc2noc3ccccc23)c(C)c1,-,0,0,-,21,0
CC(C)Oc1ccc(C(CC(=O)NCc2ccco2)c2ccccc2)cc1 (stereo not drawn),0,0,0,0,24.1,0
Nc1c(N2CCCC2)cc(Cl)c2nonc12,0,0,0,0,0,0
COc1ccc(-c2noc(CCC(=O)Nc3cccc(C)c3)n2)cc1,0,0,0,0,0,0
CCOC(=O)N1CCN(CC(O)COc2cc(C)ccc2C(C)C)CC1 (stereo not drawn),-,0,0,-,30,0
Cc1ccc(NC(=O)COc2ccc(Br)cc2C)cc1,-,0,0,-,26,0
COc1ccc2c(c1)-c1c(ssc1=S)C(C)(C)N2C(=O)CSC1=NCCS1,0,0,0,0,0,0
CC(C)CCn1c(Oc2ccccc2Cl)nc2c1c(=O)n(C)c(=O)n2C,0,0,0,0,49,0
CCOC(=O)CCSc1nc(C)c2ccccc2n1,0,0,0,0,56,0
COc1ccc([N+](=O)[O-])cc1NC(=S)NC(NC(=O)C(c1ccccc1)c1ccccc1)C(Cl)(Cl)Cl (stereo not drawn),0,0,0,0,77.3,0
CC(C)OCCCNS(=O)(=O)c1ccc2ccccc2c1,0,108.4,0,0,30.1,0
CN(C)/C=C(\C(=O)c1ccc(F)cc1F)c1nnnn1-c1ccccc1,-,0,0,-,0,0
Cc1ccc(NC(=O)NC2CCN(S(=O)(=O)c3ccc(F)cc3)CC2)cc1,0,-,0,84.8,0,0
SMILES,sEH act,Yeast life ext,sdo1 growth,sEH inh,Measles CPE,Yeast growth inh
Cc1c(NC(=O)C(=O)/C=C(\O)c2ccc(Cl)cc2)c(=O)n(-c2ccccc2)n1C,-,79,0,-,0,0
CCS(=O)(=O)N1Cc2ccccc2CC1C(=O)N1CCN(c2ccccc2)CC1 (stereo not drawn),0,0,0,0,62,0
CC(C)O/C(=N\S(=O)(=O)c1ccc(Cl)cc1)c1ccccc1,0,0,0,0,0,0
CCOC(=O)c1c(C)[nH]c(C)c1C(=O)COC(=O)c1ccc(S(=O)(=O)N(CC)CC)cc1,0,0,0,0,51,0
CCOC(=O)c1c(-c2ccccc2)oc2cc(CN(C)C)c(O)c(CN(C)C)c12,0,-,-,0,-,-
Cc1cccc(C)c1NC(=O)CC(NCCc1ccccc1)C(=O)O (stereo not drawn),-,0,0,-,0,0
O=Cc1c[nH]c2ccc(S(=O)(=O)N3CCOCC3)cc12,-,0,0,-,0,0
O=C(COC(=O)COc1ccccc1)Nc1ccc(OC(F)(F)F)cc1,0,0,0,0,0,0
O=c1c2[nH]c3ccccc3c2ncn1Cc1ccncc1,0,0,0,0,0,0
Cn1c(=O)[nH]c(=O)c2c1nc(N1CCCCCC1)n2CCN1CCCCCC1,0,0,0,0,39,0
CCc1cccc(C)c1NC(=O)c1ccoc1C,0,0,0,0,44,0
O=C1CN=C(Nc2ccccc2Cl)N1Cc1ccc2c(c1)OCO2,0,-,0,0,0,0
CCC(=O)NNc1ncnc2ccccc12,-,0,0,-,92,0
COc1ccc(C2C(C(C)=O)=C(C)N=c3s/c(=C/c4ccc5c(c4)OCO5)c(=O)n32)cc1 (stereo not drawn),0,0,0,0,0,0
CC(C)CCn1c(SCC(=O)N2CC(=O)Nc3ccccc32)nc2scc(-c3cccs3)c2c1=O,0,0,0,0,0,0
CCCCn1c(=O)c2c(O)cc(=O)oc2c2ccccc21,0,43,0,0,0,0
CCOC(=O)C1=C(C)NC(=O)C(C(N)=O)C1c1ccccc1 (stereo not drawn),37,0,0,0,0,0
COCC(C)OC(=O)/C(C#N)=C\c1coc2ccc(C)cc2c1=O (stereo not drawn),-,0,0,-,0,63.5
O=C(Cc1ccccc1)NCCc1cn2ccsc2n1,0,0,0,0,0,49
Cc1cccc(OCCn2cc(/C=N/NC(=O)c3ccncc3)c3ccccc32)c1,-,0,0,-,0,54.1
Cn1c(=O)[nH]c(=O)c2c1nc(N1CCCCC1)n2CC(O)CN1CCCCC1 (stereo not drawn),0,45,0,0,0,0
CCN1C(=O)CSC1=NC12CC3CC(CC(C3)C1)C2,0,0,0,0,0,0
c1cnc2c(c1)ccc1cccnc12,-,0,0,-,0,99
CCCCCCCC(=O)NNC(=O)Cc1ccccc1,0,0,0,0,0,0
Nc1c(C(=O)NCCc2ccc(Cl)cc2)sc2ccc(S(=O)(=O)N3CCCCC3)cc12,-,0,0,-,0,0
SMILES,sEH act,Yeast life ext,sdo1 growth,sEH inh,Measles CPE,Yeast growth inh
COc1cccc(-c2nc(CS(=O)(=O)CC(=O)NCCCOC(C)C)c(C)o2)c1,0,0,0,0,41,0
COc1cccc(-n2c(=O)c3cc(OC)c(OC)cc3n(CC(=O)Nc3cc(C)[nH]n3)c2=O)c1,-,0,0,-,0,0
CCC1C/C(=C\c2cccnc2)C(=O)/C(=C/c2cccnc2)C1 (stereo not drawn),-,83.6,0,-,0,0
O=C(Cc1ccccc1F)Nc1nc(-c2cccs2)cs1,0,0,0,0,57,0
CC(C)(C)NC(=O)COC(=O)/C=C/c1ccccc1[N+](=O)[O-],0,0,0,0,0,0
COc1cccc(C(=O)N/N=c2\sc3ccccc3n2C)c1,-,0,0,-,25.9,0
CCn1ncc(C2=NOC(C(=O)Nc3c(C)n(C)n(-c4ccccc4)c3=O)C2)c1C (stereo not drawn),0,0,0,0,0,48.3
Cc1ccc(/C=C2\C(=O)Nc3ccccc32)o1,-,0,0,-,0,60
COc1ccccc1C(=O)N(NC(=O)Oc1ccccc1)C(C)(C)C,-,0,0,-,0,0
O=C1N=C(N2CCN(c3ccccc3)CC2)S/C1=C\c1cn[nH]c1-c1ccccc1,-,0,0,-,29.1,0
COc1cccc(/C=N/N2CCN(c3ccccc3OC)CC2)c1,0,0,0,0,49,0
Cc1cc(C)c2c3c(cn2n1)c(=O)n(C)c(=O)n3C,0,-,-,0,-,-

# Screening results deposited in PubChem BioAssay by several laboratories.
